Entries after “also recorded” stand apart in the source; their conditions may differ.
Legend:
human recombinant PKC-βI [1] = assay: dot blot; assay type: biochemical; details: anti-p-STY; total peptide by Ponceau staining
In short: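 Input and product of the in vitro PKC-βI kinase reaction on the Nox1 T429 peptide were dot-blotted and probed with anti-p-STY. Total peptide was measured by Ponceau staining. Signal was quantified as the ratio of p-STY to total peptide. A phosphorylated T429 peptide was included.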

human recombinant PKC-βI [2] = assay: ITC in vitro kinase reaction of recombinant PKC-βI with Nox1 peptide; assay type: biochemical; details: slow return to baseline after heat of dilution
[3] = test system: NoxA1 activation domain (AD); assay: ITC binding of NoxA1 AD peptide with Nox1 peptides; details: for Kd: read-out: Kd (affinity) for NoxA1 AD, n=3 independent experiments
Nox1 [4] = assay: superoxide in intact CosPhox cells with p47phox and NoxA1; assay type: cell-based; details: TNF-α (10 ng/ml), PDGF-BB (10 ng/ml), AngII (10^-7 M), PMA (10^-6 M), RLU/sec, n=4
In short: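 Cos7 cells stably expressing p22phox (CosPhox) were transfected with p47phox, NoxA1, and either wild-type or T429A Nox1. Superoxide was read as luminescence (RLU/sec) in intact cells immediately after agonist addition. The unstimulated signal was subtracted from the agonist signal, and values were normalized to cell number.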

Nox1 [5] = assay: Nox1 phosphorylation in VSMCs, IP anti-p22phox / Western blot anti-STY; assay type: cell-based, rat; details: for Nox1 phosphorylation on agonist treatment (other agonists): VSMC, Online Figure III, timing may be agonist dependent
In short: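 A7r5 rat aortic VSMCs in culture were stimulated with TNF-α, with or without PKC inhibitor pretreatment. Nox1 phosphorylation was detected by Western blotting with an anti-phospho-Ser/Thr/Tyr (anti-STY) antibody. n=3.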

NADPH oxidase = assay type: cell-based, rat; details: VSMC membrane fractions, lucigenin, RLU, n=5–15; for TNF-α-primed NADPH oxidase activity, effect of inhibitor: TNF-α pre-treatment
In short: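 Cultured rat (A7r5) aortic VSMCs were pretreated with the test compound (a PKC inhibitor) or with the flavoenzyme inhibitor DPI, then stimulated with TNF-α. NADPH oxidase activity was measured by lucigenin-enhanced chemiluminescence and reported as relative light units. n=5–15.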

[6] = circular dichroism of peptides; assay type: physicochemical; details: negative dip below 200 nm, near-zero shoulders at longer wavelengths
VSMCs = assay: VSMC migration to TNF-α; assay type: cell-based, murine
In short: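 Aortic VSMCs from WT C57Bl6/J and Nox1-/y mice were pretreated with the test compound (a PKC inhibitor), and their migration to TNF-α was counted. n=5–15.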

Nox1 [7] = assay: ROS production by CM-H2DCF fluorescence in VSMCs; assay type: cell-based, murine
In short: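 Cultured aortic VSMCs from C57Bl6/J (WT) and Nox1-/y mice were pretreated with the test compound (a PKC inhibitor), then stimulated with TNF-α. ROS were imaged by CM-H2DCF fluorescence, with nuclei counterstained with ToPro3.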

p47^phox = assay: p47phox membrane recruitment; assay type: cell-based; details: WT versus T429A Nox1; Online Figure VIII
NoxA1 = NoxA1 membrane recruitment in CosPhox cells; assay type: cell-based; details: n=4
In short: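 CosPhox cells (Cos7 stably expressing p22phox, p47phox and p67phox) expressed p22phox, NoxA1, and either WT or T429A Nox1. After TNF-α treatment, membrane fractions were isolated and immunoblotted for NoxA1. Whole-cell lysates taken before membrane isolation were probed for GAPDH. n=4 independent experiments.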

[8] = target: T1, phosphorylated Nox1 peptide (peptide containing phosphorylated Nox1 at T429); assay: ITC
T1 chain: KLKTQKIYF

KLKTQKIYF [Nox1 peptide]
phosphorylation by PKC-βI, dot blot (human recombinant PKC-βI [1]): confirms phosphorylation | phosphorylation by PKC-βI (heat of reaction) (human recombinant PKC-βI [2]): substrate for PKC-βI | interaction with NoxA1 (in words) [3]: no measurable interaction | Kd [3]: > 100000 nM

angiotensin II (DRVYIHPF; Angiotensin-2; UniProt P01019 25-32, looked up) [AngII, reference compound]
agonist-stimulated cellular superoxide, T429A Nox1 (Nox1 [4]): markedly attenuated | agonist-stimulated cellular superoxide, WT Nox1 (Nox1 [4]): increased

CCCCCCCCCCCCCC(=O)O[C@@H]1[C@@H](C)[C@@]2(O)[C@@H](C=C(CO)C[C@]3(O)C(=O)C(C)=C[C@@H]23)[C@@H]2C(C)(C)[C@]12OC(C)=O [PMA, phorbol myristate acetate, reference compound]
Nox1 phosphorylation on agonist treatment (other agonists) (Nox1 [5]): phosphorylation of VSMC Nox1 occurs | agonist-stimulated cellular superoxide, T429A Nox1 (Nox1 [4]): does not require phosphorylation of T429 | agonist-stimulated cellular superoxide, WT Nox1 (Nox1 [4]): increased

c1ccc2c(c1)[I+]c1ccccc1-2 [DPI]
TNF-α-primed NADPH oxidase activity, effect of inhibitor (NADPH oxidase): completely abolished

KLKT*QKIYF [pNox1 peptide]
secondary structure by circular dichroism [6]: unstructured; also recorded: characteristic random coil signals | Kd [3]: 1500 ± 300 nM

COc1c(C[C@@H](C)OC(=O)Oc2ccc(O)cc2)c2c3c(C[C@@H](C)OC(=O)c4ccccc4)c(OC)c(=O)c4c(O)cc(OC)c(c5c(OC)cc(O)c(c1=O)c52)c43 [CalC, Calphostin C, reference compound]
TNF-α-primed NADPH oxidase activity, effect of inhibitor (NADPH oxidase): completely abolished | TNF-α-mediated migration, effect of pretreatment (VSMCs; WT murine VSMCs, n=5–15): blocked | Nox1-dependent ROS production, effect of pretreatment (Nox1 [7]; WT murine VSMCs, TNF-α): abrogated | TNF-α-stimulated Nox1 phosphorylation, effect of pretreatment (Nox1 [5]; cultured A7r5 rat aortic VSMCs, TNF-α, n=3): inhibited

TNF-α
NADPH oxidase activity on TNF-α pre-treatment (NADPH oxidase): primes NADPH oxidase activity | p47phox membrane recruitment on TNF-α (p47^phox): WT but not T429A Nox1 caused a recruitment of p47^phox to the membrane | VSMC migration to TNF-α (VSMCs; Nox1^-/y VSMCs compared): requires Nox1 | ROS production on TNF-α (Nox1 [7]; WT versus Nox1^-/y VSMCs): robust ROS production in WT but not Nox1^-/y VSMCs | Nox1 phosphorylation on agonist treatment (Nox1 [5]; cultured A7r5 rat aortic VSMCs, n=3): increased Nox1 phosphorylation | agonist-stimulated cellular superoxide, T429A Nox1 (Nox1 [4]): markedly attenuated | agonist-stimulated cellular superoxide, WT Nox1 (Nox1 [4]): increased | NoxA1 membrane translocation following TNF-α, T429A Nox1 (NoxA1; CosPhox cells with T429A Nox1): prevented | TNF-α-induced NoxA1 membrane recruitment, WT Nox1 (NoxA1; CosPhox cells with p22phox, p47phox, NoxA1, WT Nox1): recruitment of NoxA1 to the membrane

B1: PDGF-BB: platelet-derived growth factor-BB (protein, UniProt P01127 82-190, looked up)
Platelet-derived growth …: SLGSLTIAEPAMIAECKTRTEVFEISRRLIDRTNANFLVWPPCVEVQRCSGCCNNRNVQCRPTQVQLRPVQVRKIEIVRKKPIFKKATVTLEDHLACKCETVAAARPVT
modifications: homodimer BB
Nox1 phosphorylation on agonist treatment (other agonists) (Nox1 [5]): phosphorylation of VSMC Nox1 occurs | agonist-stimulated cellular superoxide, T429A Nox1 (Nox1 [4]): markedly attenuated | agonist-stimulated cellular superoxide, WT Nox1 (Nox1 [4]): increased

EPVDFLGKAKVVASAIP (modifications not checked) [NoxA1 activation domain peptide]
Kd [8]: 1500 nM | stoichiometry N [8]: 0.86

— publication PMC5025877 (Circulation research, 2014)
